Compound activity from PubChem BioAssay.
INS-1E GSIS act – GLuc luminescence reporter in INS-1E cells, primary screen for activators of glucose-dependent secretion of insulin | 370,000 tested, 0.61% active | activation, % at 16.6 µM | AID 743287 | INS-1E GLuc reporter insulin secretion, 2-3 h;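 active means lowest replicate activation of at least 40%, so every replicate reaches that level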;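 further: 0% = median of neutral control wells and 100% = median of IBMX positive control wells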
F508del corr – correctors of CFTR F508del function in bronchial epithelial cells | CFBE cells, YFP halide quenching; stimulated with forskolin plus potentiator P3; % fluorescence drop versus neutral controls | 350,000 tested, 0.36% active | activity (quench increase), % at 7.58 µM | AID 720511;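 active means mean added fluorescence quench of at least 8% versus neutral control, with both replicates also reaching 8%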;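 further: cells transiently co-express mutant CFTR-F508del with the halide-sensitive YFP; corrector assay measuring rescue of mutant channel to the surface after 24 h compound exposure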
Cneo AK release – Cryptococcus neoformans lysis via adenylate kinase release; C. neoformans lysis, adenylate kinase release luminescence, 4 h; normalised: neutral wells 0, clomiphene wells 100; lysis activity, % at 15 µM; 360,000 tested, 0.2% active; AID 651654;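 active means mean lysis activity across replicates of at least 80%, whatever share of replicates individually reach that level; inactive means mean lysis activity below 80%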
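Material: C. neoformans cells | Amount: Yeast cell density of 5 × 10^6 cells/mL | Medium: Fresh YPD growth medium | Dosing: Single dose | Times: Static 4 h at 37 °C with compound, 1 h detection | Detection: AK luminescence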
miR122 inh – blocks miR-122 activity in Huh7 sensor cells. Huh7 miR-122 Renilla luciferase sensor, 48 h; neutral wells = 0, positive control = 100. activation (reporter increase), % at 12.5 µM. 340,000 tested, 0.3% active. AID 602342;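 active means mean replicate activation score at least 90 and every replicate individually at or above 90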;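 further: higher luciferase means less miR-122 activity so hits act as miR-122 inhibitors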
Env fusion inh – inhibitors of HIV Env-mediated cell fusion | inhibition, % at 12.3 µM | 360,000 tested, 1.1% active | HeLa-JRFL Env/CEM21 cell fusion, luciferase;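 active means mean replicate inhibition score of at least 50 and every replicate individually at or above 50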;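 further: 0% = plate neutral controls and 100% = maraviroc near 300 nM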
rRNA inh HTS – inhibitors of bacterial rRNA selective over humanized ribosomes. E. coli WT GFP vs humanized-ribosome RFP mutants, fluorescence, 24 h; stronger effect = lower value; DMSO median 0, no signal -100. GFP signal change (wild-type ribosome), % (test concentration not listed). 350,000 tested, 1.6% active. AID 720706;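 active means significant combined selectivity score with lowered wild-type GFP, culture density cut under 30%, mutant RFP and density less affected; inactive means any of these conditions unmet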
* = called active by the depositor; u = inconclusive; x = no result given; ! = a repeat was not active; [ ] = dose if it differs, or a comment. Rows were chosen to be rich in hits. Some 3.1% of all compounds tested hit in one or more screens of this group.

SMILES	INS-1E GSIS act	F508del corr	Cneo AK release	miR122 inh	Env fusion inh	rRNA inh HTS
COc1ccc(NS(=O)(=O)c2cc(C(=O)O)ccc2C)cc1	6.3	0.0	2.9	9.1	x	12.4
C[C@@H]1CN([C@@H](C)CO)C(=O)c2cc(C#CC3(O)CCCC3)cnc2O[C@@H]1CN(C)C(=O)C1CCOCC1	21.6	-1.8	-1.9	-17.8[16.7 µM]	x	1.4
Cc1ccccc1S(=O)(=O)N1C[C@@H](O)COC[C@H]2O[C@H](CC(=O)N3CCC(Cc4ccccc4)CC3)CC[C@@H]21	-45.0	1.7	0.2	-0.7[16.7 µM]	x	1.1
COc1ccc(C#Cc2ccc([C@@H]3[C@H](CO)N4CCCCN(Cc5ccccc5F)C[C@@H]34)cc2)cc1	50.0*	0.3	2.8	-14.5[16.7 µM]	x	-57.4
CCCCCCCCN1C(=O)[C@@H](CC(=O)N2CCN(C(=O)c3ccco3)CC2)C[C@@]2(C(=O)OC)C1=C[C@H](C(C)(C)C)O[C@@H]2C	x	-1.1	x	x	26.8	5.7
CC(C)CCN1C(=O)c2ccccc2C1c1nnnn1Cc1ccccc1 (stereo not given)	-22.5	0.0	x	x	21.1	-18.4
C[C@H](CO)N1C[C@H](C)[C@H](CN(C)C(=O)Nc2ccccc2)Oc2ccc(NC(=O)CCCCCC(=O)Nc3ccccc3N)cc2C1=O	-9.0	-2.5	x	x	x	2.6
S=C(NCc1ccco1)Nc1ccc(Br)cc1Cl	2.0	-1.9	x	31.9	-23.1	-37.1*
CS(=O)(=O)Nc1ccc2c(c1)[C@@H]1C[C@H](CC(=O)NCC3CC3)O[C@@H](CO)[C@@H]1O2	7.9	-0.8	-3.2	5.7[16.7 µM]	7.1[16.7 µM]	4.6
CCn1c(CNC(=O)c2cccc(C)c2)nnc1SCC(=O)N1CCOCC1	43.7*	0.1	10.1	x	-5.1	15.1
CNC[C@H]1Oc2c(NS(=O)(=O)c3cccs3)cccc2C(=O)N([C@H](C)CO)C[C@@H]1C	7.1	-0.7	95.6*!	19.4[16.7 µM]	-20.4	2.4
CCC(C)(C)NC(=O)C(c1ccc(C)cc1)N(CC1CCCO1)C(=O)c1csnn1 (stereo not given)	-2.0	1.5	-1.0	x	72.3*	2.0
O=C(Cc1ccccc1)Nc1cccc(N2C(=O)C=CC2=O)c1	59.2*	-12.5	x	x	12.0	15.3
OC[C@@H]1[C@H](c2ccc(-c3cccnc3)cc2)[C@@H]2CN(CC3CCOCC3)CCCCN12	x	1.7	0.0	-1.2[16.7 µM]	x	x
COc1ccc(-c2nc(-c3cccc(C)c3)no2)cc1OC	6.0	10.1*	0.2	x	x	x
Cc1ccc2c(=O)cc(C(=O)NC3CCS(=O)(=O)C3)oc2c1C (stereo not given)	42.1*	-2.1	4.1	x	-0.1	-27.1
O=C(c1ccc2c(c1)CCN2S(=O)(=O)c1ccccc1)N1CCN(c2ccccc2F)CC1	-7.3	-1.2	-0.7	0.3	-3.6	-22.5*
CCc1ccc(-c2cc(C(=O)N/N=C/c3ccccn3)[nH]n2)cc1	1.3	-3.7	x	x	-0.3	-25.4*
O=C([C@@H]1[C@@H](CO)[C@@H]2Cn3c(cccc3=O)[C@@H]2N1CC1CCCCC1)N1CCOCC1	4.4	-0.2	x	x	x	-1.7
CCOC(=O)c1sc(N=NC2=C(O)CCCC2=O)c(C(=O)OCC)c1C	-0.4	-0.4	1.1	-3.6	-6.1	-26.4*
O=C(C[C@H]1CC[C@@H]2[C@H](COC[C@@H](O)CN2C(=O)c2cnccn2)O1)NCc1ccc(Oc2ccccc2)cc1	-4.3	2.8	105.2*	-3.5[16.7 µM]	x	-4.7
Cc1cc(=O)[nH]c(N/N=C/C=C/c2ccccc2)n1	0.2	1.1	x	x	3.3	10.7
O=C(c1ccccc1)N1C[C@@H]2[C@H](c3ccccc31)[C@H](CO)N2C(=O)c1ccccn1	1.6	-2.0	45.7	0.0[16.7 µM]	x	-1.3
Cc1ccc(-c2csc3ncnc(SCC(N)=O)c23)cc1	45.3*	2.1	x	x	23.5	-31.2
COc1ccc(-c2nnc(-c3cc(OC)c(OC)c(OC)c3)o2)cc1OC	x	x	-0.8	-2.5	x	x
SMILES	INS-1E GSIS act	F508del corr	Cneo AK release	miR122 inh	Env fusion inh	rRNA inh HTS
C[C@H]1CN([C@@H](C)CO)C(=O)c2cc(NC(=O)NC3CCCCC3)ccc2O[C@@H]1CN(C)S(=O)(=O)c1ccccc1	-16.5	-3.0	-0.1	1.5[16.7 µM]	x	-0.7
COC(=O)c1ccc(Cn2c(O)c(N=NC(N)=S)c3ccccc32)o1	64.4*	2.7	x	-0.5	12.0	9.9
COCC(=O)N(C[C@H]1N[C@H](CO)[C@@H]1c1ccc(-c2cccnc2)cc1)C(C)C	6.6	4.1	0.9	-12.1[16.7 µM]	x	2.3
O=C1[C@H]2[C@@H](c3ccc(F)cc3)N3C(=O)N(c4ccc(Br)cc4)C(=O)[C@@]3(Cc3ccc(Cl)cc3)[C@H]2C(=O)N1C1CCCCC1	-16.2	0.7	-0.7	4.1	72.0*	10.0
O=C1N/C(=N\S(=O)(=O)c2ccccc2)S/C1=C\c1cc([N+](=O)[O-])ccc1O	4.3	1.2	-0.5	-4.5	-3.3	-3.8
C/C(=N\NC(=O)c1cccc(Cl)c1)C1C(=O)c2ccccc2C1=O	-49.7	5.6	-1.5	-2.1	56.9*	-21.3
COc1ccccc1Nc1nc(C)c(C(=O)Nc2ccccc2)s1	-15.6	5.1	-2.5	-1.7	-29.0	-32.2*
CCCC(O)(CCC)C(=O)NN(C(=O)CCl)c1ccccc1	3.6	1.4	x	x	84.9*	-1.6
O=S(=O)(c1cccs1)N1CCCCN2[C@@H](CO)[C@H](c3ccc(Br)cc3)[C@@H]2C1	-11.8	-0.7	2.5	13.4[16.7 µM]	x	-16.0
Cc1cc(C(=O)N2CCc3ccccc32)n(-c2ccccc2)n1	1.5	1.9	-0.2	115.3*	-9.2	3.0
O=C(O)c1ccc(NC2=C/C(=N/S(=O)(=O)c3ccccc3)c3ccccc3C2=O)cc1	-53.5	x	x	19.2	u	-51.3
COc1ccc(-c2ncncc2-c2ccc(Cl)cc2)c(O)c1	17.3	-1.3	x	-1.3	56.2*	-8.2
COc1ccc(C#Cc2ccc([C@@H]3[C@@H](CO)N4CCCCN(Cc5ccncc5)C[C@@H]34)cc2)cc1	7.3	-4.0	41.2	-2.0[16.7 µM]	x	-55.0
